# Screens from PubChem.
# In the library only some 2.6% were active in any assay of this set; here they are far more common.
# SR-BI DiI inh: inhibitors of SR-BI mediated HDL lipid uptake, primary screen, ldlA[mSR-BI] cells, fluorescence, single point; Scavenger receptor class B member 1 (Mus musculus), Q61009; ldlA[mSR-BI] CHO cells, DiI-HDL uptake fluorescence, 3 h; 0.96% of 320,000 active; inhibition, % at 12.5 µM;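 active means mean replicate inhibition of at least 70% and a set share of replicates each scoring 70 or more; inconclusive means meets just one of the two criteria; inactive means fails both criteria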;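 further: 0% = median of neutral control wells and 100% = median of positive control wells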
# SR-BI uptake up: activators of SR-BI mediated DiI-HDL uptake, primary screen, ldlA[mSR-BI] CHO cells, DiI fluorescence; AID 504775, 2011; 0.096% of 320,000 active; 3 h; 100 = double the neutral-control signal; activation, % at 12.5 µM;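 active means mean replicate activation of at least 60% and every replicate at or above 60%; inconclusive means mean or all-replicate condition met, but not both; inactive means mean below 60% and not all replicates reaching 60%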;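 further: 0% = median plate neutral-control signal and 100% = twice that signal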
#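 Material: SR-BI-overexpressing, LDLR-lacking CHO cells | Dosing: Single compound concentration, delivered by pin transfer | Probe or stimulus: Labelled HDL, 10 µg/mL | Signal: Bottom-read cell fluorescence after medium removal, ex 550/em 595 nm | Schedule: 3 h, 37 °C | Evaluation: HDL uptake via cellular fluorescence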
# PvdQ inh: P. aeruginosa PvdQ acylase inhibitors, primary screen, biochemical, fluorescence, plate reader and imaging, single point; PvdQ acylase [Pseudomonas aeruginosa LESB58]; purified PvdQ acylase; inhibition, % at 10 µM; 0.063% of 340,000 active; in the data active means inhibition above about 30%, passing the limit was not always enough; inconclusive means no clear call, values can overlap the other calls;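 further: 0% = vehicle neutral wells and 100% = reference inhibitor wells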
# dFosB activator: activators of delta FosB homodimer, primary screen, biochemical, fluorescence polarization, TAMRA-CDK5 oligo, single point; Protein FosB (Mus musculus), P13346; purified delta FosB; percent of positive-control signal above neutral wells; activation, % at 25 µM; 0.99% of 340,000 active; AID 493131, 2011;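 active means mean activation above about 17%, with every replicate also reaching it, limit read from the data, passing the limit was not always enough; inconclusive means only one of the two conditions met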
# Target sequence (P13346 whole entry, looked up): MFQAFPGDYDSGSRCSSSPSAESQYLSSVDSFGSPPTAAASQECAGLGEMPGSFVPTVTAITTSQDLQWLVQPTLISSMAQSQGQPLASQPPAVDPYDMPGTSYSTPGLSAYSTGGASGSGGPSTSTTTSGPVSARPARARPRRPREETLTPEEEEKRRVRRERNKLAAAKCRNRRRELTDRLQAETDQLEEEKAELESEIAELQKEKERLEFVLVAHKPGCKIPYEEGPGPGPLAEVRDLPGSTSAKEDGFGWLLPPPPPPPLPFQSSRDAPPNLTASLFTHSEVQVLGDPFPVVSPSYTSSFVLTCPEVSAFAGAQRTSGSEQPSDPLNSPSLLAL
# rRNA inh HTS: reduced GFP signal of wild-type E. coli, primary screen, bacterial rRNA inhibitor project, GFP/RFP fluorescence, OD600, single point. E. coli WT GFP vs humanized-ribosome RFP mutants, 24 h; stronger effect = lower value; DMSO median 0, no signal -100. GFP signal change (wild-type ribosome), % (test concentration not listed). 1.6% of 350,000 active;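 active means significant combined selectivity score with lowered wild-type GFP, culture density cut under 30%, mutant RFP and density less affected; inactive means any of these conditions unmet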
# Xi reactivation: activators of inactive X chromosome reactivation, primary screen, imaging, XiGFP fibroblasts, GFP high-content imaging, set 2; XiGFP mouse fibroblasts, % GFP-positive cells imaging, 3 d; cells co-treated with 5-aza-dC sensitizer; scaled so ellipticine positive control = 100%; 0.055% of 360,000 active; activation, % at 7.58 µM; AID 743238, 2013;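 active means mean normalized replicate activation at least 10% and every replicate at or above 10%; inconclusive means only one of the two criteria met; inactive means mean below 10% and not all replicates reach 10%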;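 further: 0% = median of on-plate neutral control wells and 100% = ellipticine 6 µM median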
#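 System: 68-5-11 XiGFP fibroblast line | Buffer or medium: DMEM containing 5-aza-dC | Compound: Single point | Times: Compounds 3 days, fix/stain 15 min at room temperature | Benchmarks: Positive control ellipticine, 6 µM final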
# The depositor's hits bear a star; ? = inconclusive; / = no result given.
SMILES,SR-BI DiI inh,SR-BI uptake up,PvdQ inh,dFosB activator,rRNA inh HTS,Xi reactivation
Cc1ccccc1Nc1nc(N)c2ccccc2n1,9.5,-9.5,23.7,-2.8,18.4,-0.7
CCc1ccc(NC(=O)CC2C(=O)N(c3cccc(OC)c3)C(=O)N2CCOC)cc1 (stereo unspecified),-310.1,310.1*,-9.3,-13.2,-11.2,0.0
Cc1ccc(-c2c(C(=O)N/N=C/c3sccc3C)nnn2-c2nonc2N)cc1,84.6*,-84.6,7.7,-4.1,-3.3,0.1
CCOC(=O)c1sc2nc(C3CC3)cc(-c3ccc(F)cc3)c2c1N,76.7*,-76.7,2.8,-2.0,/,/
O=C(NCC1CCN(C(=O)C(=O)c2cc3ccccc3o2)CC1)c1ccc2c(c1)OCCCO2,/,/,/,/,-16.5*,0.0
O=[N+]([O-])c1ccc(NC(c2ccccc2)c2ccc3cccnc3c2O)cc1 (stereo unspecified),80.5*,-80.5,-15.4,3.7,/,-0.1
O=C(N/N=C/C=C\c1ccccc1)c1cnccn1,-8.5,8.5,-12.8,1.4,1.4,-0.3
CCCn1ncc(C(=O)NC2CCCN(Cc3ccc(Cl)cc3)C2)c1C (stereo unspecified),9.2,-9.2,-9.4,-12.9,4.4,0.1
COc1ccc([N+](=O)[O-])cc1NC(=S)NC(NC(=O)C(c1ccccc1)c1ccccc1)C(Cl)(Cl)Cl (stereo unspecified),87.0*,-87.0,-8.1,6.4,/,/
COc1ccc(C2N3CC4(C)CN2CC(C)(C3)C4=O)cc1OC (stereo unspecified),-7.2,7.2,-5.0,-10.1,8.2,0.1
Cc1cccc2cc(CN(CC3CCCO3)S(=O)(=O)c3ccccc3)c(=O)[nH]c12 (stereo unspecified),10.8,-10.8,-8.6,-15.3,-24.3*,0.8
Fc1cccc(-c2cc3nc4c(c(N5CCOCC5)n3n2)CCCC4)c1,71.5*,-71.5,8.6,-3.3,/,/
O=C(CCCc1ccccc1)c1ccc2c(c1)OCCO2,-16.8,16.8,-4.5,-20.8,-30.0*,/
CCOC(=O)C1=C(C)N=C2SCCC(=O)N2[C@@H]1c1cccs1,-291.8,291.8*,-14.6,-7.6,/,0.0
CCOc1ccc(NC(=O)COn2nnc3ccc(S(=O)(=O)N4CCOCC4)cc32)cc1,12.8,-12.8,-1.3,-5.5,-29.4*,0.0
COc1ccccc1N1CCN(C(=O)c2oc3ccc(F)cc3c2C)CC1,2.7,-2.7,-8.3,-9.8,-36.4*,0.1
CCOc1ccccc1C1NC(=O)NC(C)=C1C(=O)OCc1ccccc1 (stereo unspecified),42.2,-42.2,-11.5,-6.7,-21.9,0.1
c1ccc(-c2cc3nc(NCc4cccs4)ccn3n2)cc1,/,/,/,/,-56.0,0.1
CCOC(=O)c1sc2nc(C3CC3)cc(-c3ccc(OC)cc3)c2c1N,0.1,-0.1,-0.1,-3.5,/,/
COCCN1C(=O)N(c2cccc(OC)c2)C(=O)C1CC(=O)Nc1ccc(Cl)cc1 (stereo unspecified),5.5,-5.5,-2.0,-1.2,-5.1,0.0
COc1cc2nc(N(CCN(C)C)C(=O)c3ccc4ccccc4c3)sc2cc1OC,8.2,-8.2,-2.5,0.1,/,/
C[C@]12C[C@H](O)[C@H]3[C@@H](CCC4=CC(=O)CC[C@@]43C)[C@@H]1CC[C@@H]2C(=O)CO,-5.6,87.2*,7.9,0.4,-1.6,-0.1
Nc1ccc(C(=O)Nc2ccc3nc(-c4ccncc4)[nH]c3c2)cc1,17.1,-17.1,-4.5,-7.2,-33.0*,-0.1
CCOCCCNC(=O)C(c1ccc(Cl)cc1)N(Cc1cccs1)C(=O)c1ccccn1 (stereo unspecified),-0.6,0.6,3.8,-4.9,-23.0*,-0.1
Cc1c(NC(=O)c2ccc(-c3ccc([N+](=O)[O-])cc3Cl)o2)c(=O)n(-c2ccccc2)n1C,26.0,-26.0,1.6,-2.2,-22.4*,0.0
SMILES,SR-BI DiI inh,SR-BI uptake up,PvdQ inh,dFosB activator,rRNA inh HTS,Xi reactivation
Cc1ccc(-c2csc(NC(=O)c3cccc(C)c3)c2C(=O)O)cc1,3.7,-3.7,3.5,-8.6,-38.4*,0.2
Cc1ccc(COn2c(-c3ccc(Cl)cc3)nc3ccc([N+](=O)[O-])cc32)cc1,17.6,-17.6,4.7,1.4,/,/
COc1ccc(-c2cc(C(=O)Nc3ccc(C)cc3)no2)cc1,-20.6,20.6,-15.5,-0.9,/,/
COc1cc(C(=O)NC(=S)NNC(=O)c2ccc3c(c2)OCO3)cc(OC)c1OC,40.6,-40.6,-6.0,-6.4,-23.4*,-0.1
C(=N\Nc1nc2ccccc2[nH]1)/c1c[nH]c2ccccc12,42.9,-42.9,1.2,?,/,/
CCC(C)c1ccccc1NC(=O)COC(=O)C1=NN(c2ccccc2)C(=O)CC1 (stereo unspecified),0.0,0.0,-15.5,3.4,6.0,0.0
COc1ccccc1N1CCN(C(=O)c2oc3ccc(Br)cc3c2C)CC1,-15.2,15.2,-13.0,8.7,-9.9,0.0
O=c1c2ccccc2nnn1-c1ccccc1,-356.3,356.3*,-0.3,-4.7,3.9,0.6
CCOC(=O)Cc1csc(SCC(=O)Nc2cc(Cl)ccc2Oc2ccccc2)n1,32.4,-32.4,2.5,-5.6,/,/
Cc1cc(/C=N\NC(=O)c2cccs2)c(C)n1-c1ccc2ncccc2c1,73.3*,-73.3,8.0,3.7,/,/
O=C(O)COc1ccc(/C=N/n2c(COc3ccccc3)nc3ccccc3c2=O)cc1,-2.8,2.8,-2.0,-9.5,-9.2,0.4
CCCn1c(-c2ccc[nH]c2=O)nc2cc(C)c(C)cc21,4.6,-4.6,-14.4,2.3,3.2,0.1
CCOc1cc(C2/C(=C(/O)c3ccc(OC(C)C)cc3)C(=O)C(=O)N2CCCOC)ccc1O (stereo unspecified),-7.6,7.6,2.1,9.4,/,/
C=CCN(c1ccc(C(=O)Nc2ccc(NC(C)=O)cc2)cc1)S(C)(=O)=O,28.9,-28.9,-7.0,-2.4,7.2,0.0
N#C/C(=N\Nc1ccc([N+](=O)[O-])cc1)C(=N)N1CCOCC1,0.1,-0.1,-0.8,4.3,3.4,0.0
CCCN(CCC)CCCNC(=O)c1cn(CC)c2ccc(S(=O)(=O)N3CCOCC3)cc2c1=O,-9.2,9.2,2.1,-3.4,0.4,0.1
C[C@@H]1CN([C@@H](C)CO)C(=O)c2cc(C#CC3(O)CCCC3)cnc2O[C@@H]1CN(C)C(=O)CN(C)C,/,/,/,/,3.9,-0.5
Cc1ccc2c(c1)C(CCN)C(=O)N2Cc1ccccc1 (stereo unspecified),3.4,17.9,5.9,0.9,/,/
